Measurements reported in ChEMBL document CHEMBL1800074, “Novel quinoxaline derivatives for in vivo imaging of β-amyloid plaques in the brain” (Bioorg Med Chem Lett, 2011).
Calls of active or inactive are those of the source. The calls are words filed in the database; no cut-off is given here.

Key:
[1] = Displacement of [125I]IMPY from amyloid beta (1-42) after 2 hrs by gamma counting
Outline: (§1)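 Competition binding against [125I]IMPY on aggregated Aβ1-42, with inhibition curves built from the test ligand displacing the radioligand.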

[2] = Binding affinity to amyloid beta (1-42) after 2 hrs by gamma counting; outline: as §1
Lung [3] = experiment: Biodistribution in ddY mouse lung at 37 KBq/100 ul, iv after 60 mins by gamma counting; type: ADME, organism-based; conditions: in vivo, 1 h
Outline: (§2)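 Normal ddY mice got an iv injection of the 125I-labelled ligand (no carrier added, radiochemical purity >98%). Organs were collected at 2, 30, 60 and 120 min. Activity is given as % injected dose per gram; stomach is given as % injected dose per organ. Values are the average of five mice ± standard deviation.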

Lung [4] = experiment: Biodistribution in ddY mouse lung at 37 KBq/100 ul, iv after 2 mins by gamma counting; type: ADME, organism-based; conditions: in vivo; outline: as §2
Stomach [5] = experiment: Biodistribution in ddY mouse stomach assessed per organ at 37 KBq/100 ul, iv after 30 mins by gamma counting; type: ADME, organism-based; conditions: in vivo, 0.5 h; outline: as §2
Spleen [6] = experiment: Biodistribution in ddY mouse spleen at 37 KBq/100 ul, iv after 2 mins by gamma counting; type: ADME, organism-based; conditions: in vivo; outline: as §2
[7] = Lipophilicity, log D of the compound; type: physicochemical; conditions: octanol/water
Stomach [8] = experiment: Biodistribution in ddY mouse stomach assessed per organ at 37 KBq/100 ul, iv after 60 mins by gamma counting; type: ADME, organism-based; conditions: in vivo, 1 h; outline: as §2
Heart [9] = experiment: Biodistribution in ddY mouse heart at 37 KBq/100 ul, iv after 30 mins by gamma counting; type: ADME, organism-based; conditions: in vivo, 0.5 h; outline: as §2
Heart [10] = experiment: Biodistribution in ddY mouse heart at 37 KBq/100 ul, iv after 2 mins by gamma counting; type: ADME, organism-based; conditions: in vivo; outline: as §2
Heart [11] = experiment: Biodistribution in ddY mouse heart at 37 KBq/100 ul, iv after 120 mins by gamma counting; type: ADME, organism-based; conditions: in vivo, 2 h; outline: as §2
Lung [12] = experiment: Biodistribution in ddY mouse lung at 37 KBq/100 ul, iv after 30 mins by gamma counting; type: ADME, organism-based; conditions: in vivo, 0.5 h; outline: as §2
Heart [13] = experiment: Biodistribution in ddY mouse heart at 37 KBq/100 ul, iv after 60 mins by gamma counting; type: ADME, organism-based; conditions: in vivo, 1 h; outline: as §2
Stomach [14] = experiment: Biodistribution in ddY mouse stomach assessed per organ at 37 KBq/100 ul, iv after 2 mins by gamma counting; type: ADME, organism-based; conditions: in vivo; outline: as §2
Kidney [15] = experiment: Biodistribution in ddY mouse kidney at 37 KBq/100 ul, iv after 2 mins by gamma counting; type: ADME, organism-based; conditions: in vivo; outline: as §2
Kidney [16] = experiment: Biodistribution in ddY mouse kidney at 37 KBq/100 ul, iv after 120 mins by gamma counting; type: ADME, organism-based; conditions: in vivo, 2 h; outline: as §2
Blood [17] = experiment: Biodistribution in ddY mouse blood at 37 KBq/100 ul, iv after 30 mins by gamma counting; type: ADME, organism-based; conditions: in vivo, 0.5 h; outline: as §2
Intestine [18] = experiment: Biodistribution in ddY mouse intestine at 37 KBq/100 ul, iv after 30 mins by gamma counting; type: ADME, organism-based; conditions: in vivo, 0.5 h; outline: as §2
Liver [19] = experiment: Biodistribution in ddY mouse liver at 37 KBq/100 ul, iv after 60 mins by gamma counting; type: ADME, organism-based; conditions: in vivo, 1 h; outline: as §2
Brain [20] = experiment: Biodistribution in ddY mouse brain at 37 KBq/100 ul, iv after 60 mins by gamma counting; type: ADME, organism-based; conditions: in vivo, 1 h; outline: as §2
Stomach [21] = experiment: Biodistribution in ddY mouse stomach assessed per organ at 37 KBq/100 ul, iv after 120 mins by gamma counting; type: ADME, organism-based; conditions: in vivo, 2 h; outline: as §2
Brain [22] = experiment: Biodistribution in ddY mouse brain at 37 KBq/100 ul, iv after 2 mins by gamma counting; type: ADME, organism-based; conditions: in vivo; outline: as §2
Blood [23] = experiment: Biodistribution in ddY mouse blood at 37 KBq/100 ul, iv after 2 mins by gamma counting; type: ADME, organism-based; conditions: in vivo; outline: as §2
Kidney [24] = experiment: Biodistribution in ddY mouse kidney at 37 KBq/100 ul, iv after 30 mins by gamma counting; type: ADME, organism-based; conditions: in vivo, 0.5 h; outline: as §2
Liver [25] = experiment: Biodistribution in ddY mouse liver at 37 KBq/100 ul, iv after 2 mins by gamma counting; type: ADME, organism-based; conditions: in vivo; outline: as §2
Intestine [26] = experiment: Biodistribution in ddY mouse intestine at 37 KBq/100 ul, iv after 2 mins by gamma counting; type: ADME, organism-based; conditions: in vivo; outline: as §2
Intestine [27] = experiment: Biodistribution in ddY mouse intestine at 37 KBq/100 ul, iv after 120 mins by gamma counting; type: ADME, organism-based; conditions: in vivo, 2 h; outline: as §2
Spleen [28] = experiment: Biodistribution in ddY mouse spleen at 37 KBq/100 ul, iv after 60 mins by gamma counting; type: ADME, organism-based; conditions: in vivo, 1 h; outline: as §2
Liver [29] = experiment: Biodistribution in ddY mouse liver at 37 KBq/100 ul, iv after 120 mins by gamma counting; type: ADME, organism-based; conditions: in vivo, 2 h; outline: as §2
Liver [30] = experiment: Biodistribution in ddY mouse liver at 37 KBq/100 ul, iv after 30 mins by gamma counting; type: ADME, organism-based; conditions: in vivo, 0.5 h; outline: as §2
Lung [31] = experiment: Biodistribution in ddY mouse lung at 37 KBq/100 ul, iv after 120 mins by gamma counting; type: ADME, organism-based; conditions: in vivo, 2 h; outline: as §2
Brain [32] = experiment: Ratio of drug uptake after 2 mins to drug uptake in 120 mins in ddY mouse brain at 37 KBq/100 ul, iv; type: ADME, organism-based; conditions: in vivo
Outline: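 Brain uptake (% injected dose per gram) in normal ddY mice after iv injection of the 125I-labelled ligand. The value is the brain 2 min / brain 120 min ratio, from five mice per time point.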

Spleen [33] = experiment: Biodistribution in ddY mouse spleen at 37 KBq/100 ul, iv after 30 mins by gamma counting; type: ADME, organism-based; conditions: in vivo, 0.5 h; outline: as §2
Kidney [34] = experiment: Biodistribution in ddY mouse kidney at 37 KBq/100 ul, iv after 60 mins by gamma counting; type: ADME, organism-based; conditions: in vivo, 1 h; outline: as §2
Intestine [35] = experiment: Biodistribution in ddY mouse intestine at 37 KBq/100 ul, iv after 60 mins by gamma counting; type: ADME, organism-based; conditions: in vivo, 1 h; outline: as §2
Blood [36] = experiment: Biodistribution in ddY mouse blood at 37 KBq/100 ul, iv after 120 mins by gamma counting; type: ADME, organism-based; conditions: in vivo, 2 h; outline: as §2
Brain [37] = experiment: Biodistribution in ddY mouse brain at 37 KBq/100 ul, iv after 120 mins by gamma counting; type: ADME, organism-based; conditions: in vivo, 2 h; outline: as §2
Spleen [38] = experiment: Biodistribution in ddY mouse spleen at 37 KBq/100 ul, iv after 120 mins by gamma counting; type: ADME, organism-based; conditions: in vivo, 2 h; outline: as §2
Brain [39] = experiment: Biodistribution in ddY mouse brain at 37 KBq/100 ul, iv after 30 mins by gamma counting; type: ADME, organism-based; conditions: in vivo, 0.5 h; outline: as §2
Blood [40] = experiment: Biodistribution in ddY mouse blood at 37 KBq/100 ul, iv after 60 mins by gamma counting; type: ADME, organism-based; conditions: in vivo, 1 h; outline: as §2
[41] = target: Amyloid-beta precursor protein (Homo sapiens) (UniProt P05067); experiment: Binding affinity to amyloid beta (1-42) plaque in brain of patient with Alzheimer's disease at 185 KBq/100ul after 1 hr by immunofluorescence staining method; type: tissue-based; conditions: tested as the 125I-labelled form
Outline: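 In vitro autoradiography with the 125I-labelled ligand on brain sections from an Alzheimer's disease patient. Plaque presence and distribution were confirmed by immunohistochemical staining with a monoclonal Aβ antibody.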

Mus musculus = species: Mus musculus; experiment: Binding affinity to amyloid beta plaque in APP/PS1 transgenic C57BL/6 mouse brain cortex at 185 KBq/100 ul after 1 hr by thioflavin S-fluorescence staining method; type: tissue-based; conditions: C57BL6, tested as the 125I-labelled form

Amyloid-beta precursor protein (Homo sapiens), sequence (P05067 whole entry): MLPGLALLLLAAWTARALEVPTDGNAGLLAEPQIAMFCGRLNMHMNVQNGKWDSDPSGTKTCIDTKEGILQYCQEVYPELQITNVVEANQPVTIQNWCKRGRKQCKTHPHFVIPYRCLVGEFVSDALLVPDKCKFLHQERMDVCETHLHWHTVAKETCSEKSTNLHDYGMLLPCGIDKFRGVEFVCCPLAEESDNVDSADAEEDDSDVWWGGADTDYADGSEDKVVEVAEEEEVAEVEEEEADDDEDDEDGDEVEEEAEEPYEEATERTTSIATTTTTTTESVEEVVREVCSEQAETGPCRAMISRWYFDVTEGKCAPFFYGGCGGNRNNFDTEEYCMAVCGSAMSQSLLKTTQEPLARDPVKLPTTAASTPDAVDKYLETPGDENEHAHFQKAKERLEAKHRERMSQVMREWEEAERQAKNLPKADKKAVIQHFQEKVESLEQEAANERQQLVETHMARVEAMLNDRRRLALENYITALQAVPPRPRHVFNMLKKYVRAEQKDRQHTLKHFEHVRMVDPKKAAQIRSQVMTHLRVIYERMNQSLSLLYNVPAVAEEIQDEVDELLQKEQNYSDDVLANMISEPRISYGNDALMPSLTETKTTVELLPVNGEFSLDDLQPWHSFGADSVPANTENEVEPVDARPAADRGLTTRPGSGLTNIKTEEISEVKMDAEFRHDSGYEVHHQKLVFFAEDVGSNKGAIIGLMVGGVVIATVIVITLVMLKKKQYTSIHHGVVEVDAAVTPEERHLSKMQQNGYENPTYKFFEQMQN

## CNc1ccc(-c2cnc3cc(I)ccc3n2)cc1
[1]
  Ki: 7.7 nM

## Nc1ccc(-c2cnc3cc(I)ccc3n2)cc1
[1]
  Ki: 10.7 nM

## CN(C)c1ccc(-c2cn3cc([123I])ccc3n2)cc1
[2]
  Kd: 0.43 nM

## CN(C)c1ccc(-c2cnc3cc([125I])ccc3n2)cc1
Lung [3]
  Drug uptake: 3.53 % ID/g
Lung [4]
  Drug uptake: 14.53 % ID/g
Stomach [5]
  Drug uptake: 3.28 %ID
Spleen [6]
  Drug uptake: 5.69 % ID/g
[7]
  logD: 4.02
Stomach [8]
  Drug uptake: 5.39 %ID
Heart [9]
  Drug uptake: 2.53 % ID/g
Heart [10]
  Drug uptake: 14.91 % ID/g
Heart [11]
  Drug uptake: 1.22 % ID/g
Lung [12]
  Drug uptake: 3.99 % ID/g
Heart [13]
  Drug uptake: 2.17 % ID/g
Stomach [14]
  Drug uptake: 2.06 %ID
Kidney [15]
  Drug uptake: 19.67 % ID/g
Kidney [16]
  Drug uptake: 3.96 % ID/g
Blood [17]
  Drug uptake: 2.88 % ID/g
Intestine [18]
  Drug uptake: 18.62 % ID/g
Liver [19]
  Drug uptake: 12.5 % ID/g
Brain [20]
  Drug uptake: 2.91 % ID/g
Stomach [21]
  Drug uptake: 8.62 %ID
Brain [22]
  Drug uptake: 6.03 % ID/g
Blood [23]
  Drug uptake: 4.71 % ID/g
Kidney [24]
  Drug uptake: 8.76 % ID/g
Liver [25]
  Drug uptake: 30.49 % ID/g
Intestine [26]
  Drug uptake: 3.43 % ID/g
Intestine [27]
  Drug uptake: 16.93 % ID/g
Spleen [28]
  Drug uptake: 2.22 % ID/g
Liver [29]
  Drug uptake: 7.53 % ID/g
Liver [30]
  Drug uptake: 15.73 % ID/g
Lung [31]
  Drug uptake: 1.95 % ID/g
Brain [32]
  Ratio: 5.38
Spleen [33]
  Drug uptake: 2.82 % ID/g
Kidney [34]
  Drug uptake: 6.68 % ID/g
Intestine [35]
  Drug uptake: 22.5 % ID/g
Blood [36]
  Drug uptake: 1.88 % ID/g
Brain [37]
  Drug uptake: 1.12 % ID/g
Spleen [38]
  Drug uptake: 1.17 % ID/g
Brain [39]
  Drug uptake: 5.21 % ID/g
Blood [40]
  Drug uptake: 2.98 % ID/g

## CNc1ccc(-c2ccc3cc(OCCOCCOCCF)ccc3c2)cc1
[1]
  Ki: 3 nM

## CN(C)c1ccc(-c2cnc3cc(I)ccc3n2)cc1
[1]
  Ki: 4.1 nM
[41]
  Activity: Active
Mus musculus
  Activity: Active

## CN(C)c1ccc(-c2cnc3cc(Br)ccc3n2)cc1
[1]
  Ki: 2.6 nM

## CNc1ccc2cc(-c3ccc(OCCOCCOCCF)cc3)ccc2c1
[1]
  Ki: 1.6 nM
